Screens deposited in PubChem BioAssay by several laboratories.
Sampled rows, rich in hits. Any-hit rate of the full collection: about 2.2%.
Wee1 degr inh = inhibitors of human Wee1 degradation | AID 1321 | reporter increase, % at 5 µM | HeLa Luc-Wee1K328M stability, luciferase luminescence; 100% = proteasome inhibitor MG132 effect | 220,000 tested, 1.2% active;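 active = activation above the mean of all tested compounds plus 3 SD, set per screening run, cut at about 8.8% in these data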;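 also: cells exposed to compound for 20 h before luminescence read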
Thrombin inh = inhibitors of human thrombin; P00734; alpha-thrombin, Boc-VPR-AMC fluorogenic substrate cleavage; inhibition, % at 5 µM; 220,000 tested, 0.26% active; AID 1046;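 active = inhibition at or above 40%; inactive = inhibition below 40%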
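Material: human alpha-thrombin enzyme / Medium: pH 7.5 Tris (50 mM) with NaCl 150 mM, Tween 20 0.05% / Compound: single-point dosing at 5 µM, 0.2% DMSO / Incubation: enzyme reaction carried out at room temperature / Detection: AMC fluorescence, 355/460 nm / Read-out basis: percent inhibition scaled between no-compound controls and no-enzyme blanks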
FXIa inh 1536 = blocks human coagulation factor XIa protease activity. inhibition, % at 5 µM. 220,000 tested, 0.14% active. AID 798. purified FXIa, Boc-Glu-Ala-Arg-AMC fluorogenic substrate;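 active = inhibition of at least 40%; inactive = inhibition below 40%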;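 also: fluorescence of freed AMC excited at 355 nm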
hK5 inh = kallikrein 5 (human) inhibition; recombinant hK5, fluorogenic AMC substrate cleavage; inhibition, % at 5 µM; 210,000 tested, 0.59% active; AID 873;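 active = inhibition of 40% or more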
FXIIa inh 1536 = inhibitors of human coagulation factor XIIa. AID 800. purified FXIIa, Boc-QGR-AMC fluorogenic substrate, 2 h. 220,000 tested, 0.3% active. inhibition, % at 5 µM. P00748; in the data active = inhibition above about 40%
Target sequence (P00748 20-372 limits assumed): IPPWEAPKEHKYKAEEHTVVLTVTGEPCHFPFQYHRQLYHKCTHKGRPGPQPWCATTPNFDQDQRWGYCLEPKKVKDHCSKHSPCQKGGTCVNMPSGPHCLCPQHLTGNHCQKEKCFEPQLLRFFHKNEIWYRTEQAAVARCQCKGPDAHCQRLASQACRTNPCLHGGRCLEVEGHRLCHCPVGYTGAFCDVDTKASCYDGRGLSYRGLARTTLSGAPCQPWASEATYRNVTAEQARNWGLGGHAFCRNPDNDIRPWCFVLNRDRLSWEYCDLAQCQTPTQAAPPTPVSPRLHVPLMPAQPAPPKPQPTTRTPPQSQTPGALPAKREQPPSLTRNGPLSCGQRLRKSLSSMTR
Target sequence (P00748 373-615 limits assumed): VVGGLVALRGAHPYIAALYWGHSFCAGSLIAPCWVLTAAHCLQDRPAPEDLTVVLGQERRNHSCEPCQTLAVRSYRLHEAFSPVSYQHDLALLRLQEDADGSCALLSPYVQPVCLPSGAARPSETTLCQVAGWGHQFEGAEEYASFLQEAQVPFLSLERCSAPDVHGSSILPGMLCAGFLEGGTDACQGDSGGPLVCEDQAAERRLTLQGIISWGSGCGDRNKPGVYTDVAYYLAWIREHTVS
Wee1 stab conf = human Wee1 degradation inhibition, confirmation; activation, % at 5 µM; shares compounds with Wee1 degr inh; 1,100 tested, 4% active; HeLa Luc-Wee1K328M degradation, luminescence; vehicle 0%, proteasome-blocked wells 100%; in the data active = activation above about 8.9%
Numbers stand for hits; n = inactive; x = no result given.

SMILES	Wee1 degr inh	Thrombin inh	FXIa inh 1536	hK5 inh	FXIIa inh 1536	Wee1 stab conf
COc1cccc(-c2cc(C(=O)NC3CCCC3)no2)c1	14.6	n	n	n	n	n
Cc1nonc1CN(C)C(=O)CC1C(=O)NCCN1Cc1cccc(C(F)(F)F)c1 (stereo not given)	n	n	n	n	n	x
Cn1c(CN2CCCCC2)nc2cc(NS(=O)(=O)c3ccc(Cl)cc3)ccc21	n	76	n	n	n	x
Cc1ccc(NC(=O)NCc2c(C)nn(C)c2C)cc1Cl	17.7	n	n	n	n	n
COC(=O)c1cc(-c2ccc3c(c2)OCO3)nc2ccccc12	n	n	n	n	n	x
N/C(=N\OC(=O)Cc1ccc(Cl)cc1)c1cccnc1	n	n	n	n	n	x
COc1ccc(CCC(=O)Nc2sccc2C#N)cc1	12	n	n	n	n	n
COc1ccc(CCNC(=O)COC(=O)COc2ccc(C#N)cc2)cc1	n	n	n	n	n	x
CC(C)Cn1c(N)c(C=O)c(=O)[nH]c1=O	n	n	n	n	n	x
Cc1cccc2c(CC(=O)Nc3ccccc3)noc12	13.4	n	n	n	n	n
S=c1[nH]c(-c2ccc(Br)cc2)cn1CCc1ccccc1	n	n	n	n	n	x
COc1cc(/C=N/NC(=O)c2cc(-c3cccs3)nc3ccccc23)ccc1O	12	n	n	n	n	n
c1ccc2nc(-c3ccc4c(c3)OCO4)ccc2c1	10.3	n	n	n	n	n
N/C(=N\OC(=O)c1ccco1)c1ccc(Br)cc1	15	n	n	n	n	n
CCCCNS(=O)(=O)c1ccc(NC(=O)Cc2ccccc2[N+](=O)[O-])cc1	14.0	n	n	x	n	n
CCCCN(C)CCCNC(=O)CS(=O)Cc1nc(-c2ccc(OC)c(OC)c2)oc1C (stereo not given)	13	n	n	n	n	n
Cc1c(Cl)cccc1NC(=O)CCCn1nc([N+](=O)[O-])cc1C	15	n	n	n	n	n
NC(=S)N=Nc1c(O)[nH]c2c(Br)cc(Br)cc12	n	n	n	n	n	x
O=C(Nc1nnc(-c2ccncc2)o1)c1ccccc1	22	n	n	n	n	n
COc1ccc(/C=C2\CCC/C(=C\C=N\N(C)C)C2=O)cc1	n	n	n	n	n	x
CCN1C(=O)/C(=C/C2=Cc3ccccc3OC2C)SC1=S (stereo not given)	n	n	n	n	n	x
CC(=O)c1ccc(N2CCN(C(=O)/C=C/c3ccc(S(=O)(=O)NCc4ccco4)cc3)CC2)cc1	10.0	n	n	n	n	x
CC1=C(C)CS(=O)N(S(=O)(=O)c2ccccc2)C1 (stereo not given)	11	n	n	n	n	n
Cc1ccc(N(CC(=O)NCc2ccco2)C(=O)CCC(=O)Nc2nccs2)cc1	n	n	n	n	n	x
COc1ccc(CC(=O)Nc2nc3ccccc3[nH]2)cc1	n	n	n	n	n	x
SMILES	Wee1 degr inh	Thrombin inh	FXIa inh 1536	hK5 inh	FXIIa inh 1536	Wee1 stab conf
CSc1nccc(Oc2cncc(Cl)c2)n1	16.8	n	n	n	n	n
Cc1cccc(NC(=O)c2cnc3sccn3c2=O)c1	23.6	n	n	n	n	n
NS(=O)(=O)c1cccc(NC(=O)CSc2nc3ccc(Cl)cc3[nH]2)c1	11.8	n	n	n	n	n
O=C(c1cc(=O)[nH]c2ccccc12)N1CCc2ccccc2C1	n	n	n	n	n	x
CCOC(=O)c1ccc(NC(=O)C(CC)(CC)C(=O)OCC)cc1	16	n	n	n	n	n
CCc1ccc(NC2CC(=O)N(CCc3ccc(OC)c(OC)c3)C2=O)cc1 (stereo not given)	n	n	n	n	n	x
CC(C)CNC(=O)c1cccc(NC(=O)CCc2ccccc2)c1	10	n	n	x	n	x
COC(=O)c1ccccc1NC(=O)Nc1cc(C)cc(C)n1	n	n	n	n	n	x
Cc1ccc(C)c(C(=O)c2c(C)nc3sccn23)c1	n	n	n	44	n	x
Cc1nc(NC(=O)CSc2nnc(-c3ccc4c(c3)OCO4)o2)c(Cl)cc1Cl	11.2	n	n	n	n	n
O=C(O)CCn1cc(/C=C2\SC(=S)NC2=O)c(-c2ccccc2)n1	13.3	n	n	n	n	n
COc1ccc(/C=C/C(=O)NC(=S)NNC(=O)c2cccnc2)cc1	17	n	n	n	n	n
Cc1ccc(-n2nc(-c3ccc(OC(F)(F)F)cc3)cc2N)cc1C	n	n	n	n	n	x
O=C(Nc1ccccc1)c1cc2ccc3ccccc3c2s1	n	n	n	n	n	x
CCCOc1ccc(C(=O)CCN2CCN(C(=O)OCC)CC2)cc1	16.6	n	n	n	n	n
Cc1ccc(C)c(SCC(=O)Nc2cccnc2Cl)c1	n	n	n	n	n	x
O=C1c2ccccc2NC(c2ccc(F)cc2)N1Cc1ccco1 (stereo not given)	n	n	n	n	n	x
O=C(OCc1ccc(Cl)cc1)c1ccccc1C(=O)c1ccccc1	n	n	n	n	n	x
O=C(CSC1CC(=O)N(CCc2ccccc2)C1=O)Nc1ccc(Br)cc1 (stereo not given)	n	n	n	42	n	x
Cc1nnc(SCCn2c(N3CCC(Cc4ccccc4)CC3)nc3c2c(=O)[nH]c(=O)n3C)s1	n	n	n	n	n	x
CCOC(=O)c1c(CN2CCN(Cc3ccccc3)CC2)n(C)c2cc(Br)c(OC)cc12	n	n	n	n	n	x
BrC(/C=N/N1CCN(Cc2ccccc2)CC1)=C/c1ccccc1	22.7	n	n	n	n	n
O=c1cc(/C=C/c2ccccc2)oc2ccccc12	11.6	n	n	n	n	n
Cc1ccc(CN2CCN(Cc3cccn3-c3nccs3)CC2CCO)cc1 (stereo not given)	13.3	n	n	n	n	n
Cc1ccc(CN2CCSc3sccc3C2=O)cc1	n	n	n	x	n	x
SMILES	Wee1 degr inh	Thrombin inh	FXIa inh 1536	hK5 inh	FXIIa inh 1536	Wee1 stab conf
COc1cc(C(=O)Nc2nc3ccccc3[nH]2)ccc1OC(F)F	12.0	n	n	n	n	n
CCOC(=O)c1c(CSc2ccccc2)n(C)c2cc(Br)c(OCC(O)CNC(CO)(CO)CO)cc12 (stereo not given)	11	n	n	n	n	n
COc1cccc(NC(=O)c2cccc(C)c2[N+](=O)[O-])c1	14	n	n	n	n	n
CC(C)(C)C(=O)c1cnc(Nc2ccccc2Cl)s1	16	n	n	n	n	n
CSCCC(NS(=O)(=O)c1ccc2ccccc2c1)C(=O)OCC(=O)c1ccc(C(C)C)cc1 (stereo not given)	11.4	n	n	n	n	n
O=P(OCC1CC1)(c1ccccc1)c1ccccc1	n	n	n	n	n	x
CCC(C)NC(=O)COC(=O)c1ccc(Cl)cc1O (stereo not given)	n	n	n	n	n	x
CC(C)(C)NC(=O)CN(C(=O)C(=O)Nc1ccc2c(c1)OCCO2)C(C)(C)C	n	n	n	n	n	x
